In publication PMC5443258 (Cancer cell, 2017):
Where a SMILES comes first, the peptide text is derived from it. Where no end group is shown, it is not given here. [ ]: non-standard residue; d: D form.

Experiments:
ERG:AR interaction = target: T1, ERG:AR interaction (Homo sapiens, UniProt P11308); assay: In vitro peptide competitive pull-down, ERG:AR; format: biochemical; details: cell-free, Halo-ERG and GST-AR, increasing peptide concentrations, immunoblot
T1 sequence (P11308 1-479): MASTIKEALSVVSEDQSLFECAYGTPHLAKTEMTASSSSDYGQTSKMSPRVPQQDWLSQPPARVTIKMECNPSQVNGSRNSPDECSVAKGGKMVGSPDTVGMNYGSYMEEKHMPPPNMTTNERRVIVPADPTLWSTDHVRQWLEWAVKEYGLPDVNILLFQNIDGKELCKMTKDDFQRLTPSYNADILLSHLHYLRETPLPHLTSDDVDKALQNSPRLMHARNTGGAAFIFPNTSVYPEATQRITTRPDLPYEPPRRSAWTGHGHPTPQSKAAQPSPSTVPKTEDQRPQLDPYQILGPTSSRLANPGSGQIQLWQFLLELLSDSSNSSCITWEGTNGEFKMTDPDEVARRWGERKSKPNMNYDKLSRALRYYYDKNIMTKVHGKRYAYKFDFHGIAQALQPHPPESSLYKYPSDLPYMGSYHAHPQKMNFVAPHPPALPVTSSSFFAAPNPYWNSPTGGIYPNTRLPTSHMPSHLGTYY

ERG protein = target: T2, ERG protein (Homo sapiens, UniProt P11308); assay: Biolayer interferometry
T2 sequence (P11308 1-479): T1 sequence (P11308 1-479)

[1] = target: T3, ERG protein in PC3-ERG cells (Homo sapiens, UniProt P11308); assay: Immunoblot of ERG protein in PC3-ERG cells; format: cell-based; details: even at 5 μM concentration
T3 sequence (P11308 1-479): T1 sequence (P11308 1-479)

[2] = target: T4, ERG protein in RWPE1-ERG cells (Homo sapiens, UniProt P11308); assay: Immunoblot of ERG protein in RWPE1-ERG cells; format: cell-based; details: even at 5 μM concentration
T4 sequence (P11308 33-479 limits assumed): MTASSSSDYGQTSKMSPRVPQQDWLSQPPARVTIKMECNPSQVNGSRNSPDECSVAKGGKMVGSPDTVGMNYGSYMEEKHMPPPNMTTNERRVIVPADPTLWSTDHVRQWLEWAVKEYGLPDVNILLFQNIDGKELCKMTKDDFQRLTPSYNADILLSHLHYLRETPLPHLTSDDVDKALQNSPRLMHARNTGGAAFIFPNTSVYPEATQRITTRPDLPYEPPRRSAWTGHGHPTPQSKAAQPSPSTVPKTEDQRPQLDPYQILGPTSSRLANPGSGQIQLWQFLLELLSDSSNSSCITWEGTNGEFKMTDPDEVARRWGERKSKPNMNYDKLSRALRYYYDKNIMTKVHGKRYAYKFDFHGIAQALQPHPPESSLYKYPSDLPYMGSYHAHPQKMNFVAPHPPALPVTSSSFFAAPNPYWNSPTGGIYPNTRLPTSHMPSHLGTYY

ERG:EBS DNA interaction = ERG:EBS DNA interaction (Homo sapiens, UniProt P11308)
ERG_Y373A = ERG_Y373A (Homo sapiens, UniProt P11308, Y373A); assay: biochemical
[3] = target: T5, ERG protein in VCaP cells (Homo sapiens, UniProt P11308); assay: Cellular thermal shift assay; format: cell-based; details: 50°C, 3 hours treatment
T5 sequence (P11308 33-479 limits assumed): T4 sequence (P11308 33-479 limits assumed)

[4] = test system: ERG recruitment to chromatin; assay: ChIP and ChIP-seq in VCaP cells; format: cell-based
Method in brief: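 VCaP cells were exposed to 50 μM test compound or mutant control peptide for 12 h. Cells were cross-linked in 1% formaldehyde for 10 min, quenched with glycine, and sonicated to ~200 bp fragments. Chromatin from 5×10^6 cells was incubated with antibody overnight at 4°C, and crosslinks were reversed at 67°C for 4–5 h. ChIP-seq ERG signal was normalized and taken at summits of 4th-quartile peaks (mutant-control sample), ±400 bp.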

[5] = target: T6, ERG protein in HUVEC cells (Homo sapiens, UniProt P11308); assay: Cellular thermal shift assay; format: cell-based
T6 sequence (P11308 1-479): T1 sequence (P11308 1-479)

VCaP xenografts = assay: VCaP xenograft mouse model; format: in vivo, mice; details: 25 mg/kg, IP-Western blot, compared to mutant peptide
Method in brief: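 Mice carried VCaP xenografts staged for three weeks, with 10 per group. Test compound or mutant control peptide was given IP at 25 mg/kg daily. Tumors were collected 24 h after the final dose and lysed in MOPS pH 7.0 buffer with phosphatase and protease inhibitors. For IP-Western, 0.5–1.0 mg lysate was precleared, incubated with 2 μg anti-ERG at 4°C for 4 h, then with protein A/G beads overnight, and immunoblotted.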

ERG:DNA-PKcs interaction = target: T7, ERG:DNA-PKcs interaction (Homo sapiens, UniProt P11308); assay: Co-immunoprecipitation from VCaP xenograft tumors after single dose; format: in vivo, mice; details: single 25 mg/kg dose IP, three and six hours post injection, co-IP immunoblot
T7 sequence (P11308 33-479 limits assumed): T4 sequence (P11308 33-479 limits assumed)

[6] = target: T5, ERG protein in VCaP cells; format: cell-based
VCaP cells = test system: VCaP cells; design: species or system chicken; details: in vivo, 25 mg/kg

| Compound | disruption of direct ERG:AR interaction (ERG:AR interaction) | Kd (ERG protein) [nM] | effect on ERG protein in PC3-ERG cells [1] | effect on ERG protein in RWPE1-ERG cells [2] | disruption of ERG:EBS DNA interaction (ERG:EBS DNA interaction) | Kd (ERG_Y373A) [nM] | solubility of ERG protein, isothermal dose-response [3] | average ERG ChIP-seq signal for 4th quartile peaks ([4]; 50 μM, 12 hours, compared to mutant peptide) | ERG and DNA-PKcs enrichment at ERG-regulated genomic loci (ChIP) ([4]; 12 hours treatment) | thermal shift of soluble ERG protein in HUVEC cells (CETSA) [5] | ERG protein in VCaP xenograft tumors after 18 days treatment (VCaP xenografts) | ERG:DNA-PKcs interaction in xenograft tumors (ERG:DNA-PKcs interaction) | ERG protein half-life in the presence of cycloheximide [6] | ERG-mediated invasion in CAM (VCaP cells) |
| --- | --- | --- | --- | --- | --- | --- | --- | --- | --- | --- | --- | --- | --- | --- |
| LSFGSLP [EIP2] | disrupted | 1800 |  |  |  |  |  |  |  |  |  |  |  |  |
| CC(C)C[C@@H](NC(=O)[C@@H](CO)NC(=O)[C@@H](Cc1ccccc1)NC(=O)CNC(=O)[C@@H](CO)NC(=O)[C@@H](CC(C)C)NC(=O)[C@H]1CCCN1)C(=O)O [RI-EIP2] (H-[dP][dL][dS]G[dF][dS][dL]-OH) |  | 1280 | destabilized | destabilized |  |  |  |  |  |  |  |  |  |  |
| LPPYLFT [EIP1] | disrupted | 600 |  |  | effectively disrupted | > 100000 |  |  |  |  |  |  |  |  |
| CC(C)C[C@@H](NC(=O)[C@H]1CCCN1C(=O)[C@H]1CCCN1C(=O)[C@@H](Cc1ccc(O)cc1)NC(=O)[C@@H](CC(C)C)NC(=O)[C@@H](Cc1ccccc1)NC(=O)[C@H](N)[C@H](C)O)C(=O)O [RI-EIP1] (H-[dT][dF][dL][dY][dP][dP][dL]-OH) |  | 940 | destabilized | destabilized |  |  | increased in a dose-dependent fashion | markedly reduced | inhibited | no clear thermal shift | degradation of ERG protein | blocked | significantly shortened | blocked |
